Series [1] relates to Coptotermes formosanus. The series can be described thus: Insecticidal activity against Coptotermes formosanus assessed as mortality at 100 ppm after 5 days by filter paper contact method relative to control. In kind it is functional.
Series [2] has as its system Coptotermes formosanus. In words: Insecticidal activity against Coptotermes formosanus assessed as mortality at 1000 ppm after 5 days by filter paper contact method relative to control. It counts as functional.
For series [3], the system named is Coptotermes formosanus. In words: Insecticidal activity against Coptotermes formosanus assessed as mortality at 100 ppm after 2 days by filter paper contact method relative to control. It counts as functional.
For series [4], the system named is Coptotermes formosanus. The series can be described thus: Insecticidal activity against Coptotermes formosanus assessed as mortality at 1000 ppm after 1 day by filter paper contact method relative to control. It counts as functional.
For series [5], the system named is Coptotermes formosanus. In words: Insecticidal activity against Coptotermes formosanus assessed as mortality at 100 ppm after 1 day by filter paper contact method relative to control. In kind it is functional.
Series [6] relates to Coptotermes formosanus. In words: Insecticidal activity against Coptotermes formosanus assessed as mortality at 1000 ppm after 2 days by filter paper contact method relative to control. It counts as functional.
Series [7] relates to Coptotermes formosanus. The series can be described thus: Insecticidal activity against Coptotermes formosanus assessed as mortality at 1000 ppm after 7 days by filter paper contact method relative to control. It counts as functional.
The test system of series [8] is Coptotermes formosanus. The series can be described thus: Insecticidal activity against Coptotermes formosanus assessed as mortality at 100 ppm after 7 days by filter paper contact method relative to control. In kind it is functional.
Series [9] concerns A549. The series can be described thus: Inhibition of IL-1-beta-induced ICAM1 protein expression in human A549 cells treated for 1 hr before IL1-beta challenge for 6 hrs. In kind it is functional, cell-based. In short, it runs like this: (§1)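 A549 cells at 3 × 10⁴/well pretreated with compound 1 h, then IL-1β at 0.25 ng/mL final for 6 h. Cells fixed in 1% paraformaldehyde and blocked with 1% BSA overnight. Mouse anti-human ICAM-1 and peroxidase anti-mouse IgG each 60 min at 37 °C. o-Phenylenediamine/H₂O₂ substrate (citrate pH 5.3), 20 min dark, A415. Expression normalised between IL-1β-treated and unstimulated wells. Triplicate.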

A short description of series [10]: Cytotoxicity against human A549 cells after 24 hrs at 32 uM by MTT assay relative to control. In kind it is cell-based. The settings on record: read-out: T/C. A digest of the protocol:
(§2)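 A549 lung carcinoma cells grown in RPMI 1640 with 10% fetal calf serum, 50 µM 2-mercaptoethanol and penicillin-streptomycin-neomycin. Cells incubated with or without compound for 24 h, with MTT (500 µg/mL) present for the last 4 h. Formazan solubilised overnight in 5% SDS, absorbance read at 595 nm. Viability (%) = (sample − background)/(control − background) × 100. Triplicate cultures, mean ± SD.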
On the technique in general: Tetrazolium dyes change colour on reduction, which living cells bring about.

Series [11] is described as follows: Cytotoxicity against human A549 cells after 24 hrs at 1000 uM by MTT assay relative to control. Particulars: read-out: T/C. It counts as cell-based. In short, it runs like this: as §2
For series [12], the system named is A549. The series can be described thus: Inhibition of IL-1-beta-induced ICAM1 protein expression in human A549 cells at 10 uM treated for 1 hr before IL1-beta challenge for 6 hrs relative to control. In kind it is functional. In short, it runs like this:
as §1

Series [13] has as its system A549. The series can be described thus: Inhibition of IL-1-beta-induced ICAM1 protein expression in human A549 cells at 1000 uM treated for 1 hr before IL1-beta challenge for 6 hrs relative to control. In kind it is functional. In short, it runs like this:
as §1

Series [14] concerns A549. The series can be described thus: Inhibition of IL-1-beta-induced ICAM1 protein expression in human A549 cells at 100 uM treated for 1 hr before IL1-beta challenge for 6 hrs relative to control. In kind it is functional. A digest of the protocol: as §1
In series [15] the test system is A549. The series can be described thus: Cytotoxicity against human A549 cells after 24 hrs by MTT assay. It counts as cell-based. Particulars: A549, 24 h. A digest of the protocol: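 A549 cells (RPMI 1640, 10% FCS, 50 µM 2-mercaptoethanol, antibiotics) incubated with test compound 24 h; MTT 500 µg/mL pulsed for final 4 h; formazan dissolved in 5% SDS overnight; absorbance 595 nm. Viability % = (sample − background)/(control − background) × 100. Triplicate cultures.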

The nature of series [16]: Cytotoxicity against human A549 cells after 24 hrs at 3.2 uM by MTT assay relative to control. It counts as cell-based. Particulars: read-out: T/C. A digest of the protocol: as §2
The subject of series [17] is A549. In words: Inhibition of IL-1-beta-induced ICAM1 protein expression in human A549 cells at 1 uM treated for 1 hr before IL1-beta challenge for 6 hrs relative to control. It counts as functional. In short, it runs like this:
as §1

The test system of series [18] is A549. The series can be described thus: Inhibition of IL-1-beta-induced ICAM1 protein expression in human A549 cells at 3.2 uM treated for 1 hr before IL1-beta challenge for 6 hrs relative to control. In kind it is functional. In short, it runs like this: as §1
Series [19] in a line: Cytotoxicity against human A549 cells after 24 hrs at 100 uM by MTT assay relative to control. In kind it is cell-based. Particulars: read-out: T/C. A digest of the protocol: as §2
Series [20] is described as follows: Cytotoxicity against human A549 cells after 24 hrs at 1 uM by MTT assay relative to control. It counts as cell-based. Particulars: read-out: T/C. In short, it runs like this:
as §2

Series [21] is described as follows: Cytotoxicity against human A549 cells after 24 hrs at 10 uM by MTT assay relative to control. In kind it is cell-based. Particulars: read-out: T/C. A digest of the protocol:
as §2

Series [22] is described as follows: Cytotoxicity against human A549 cells after 24 hrs at 320 uM by MTT assay relative to control. Particulars: read-out: T/C. It counts as cell-based. In short, it runs like this:
as §2

The subject of series [23] is A549. In words: Inhibition of IL-1-beta-induced ICAM1 protein expression in human A549 cells at 320 uM treated for 1 hr before IL1-beta challenge for 6 hrs relative to control. It counts as functional. In short, it runs like this:
as §1

Series [24] deals with A549. The series can be described thus: Inhibition of IL-1-beta-induced ICAM1 protein expression in human A549 cells at 32 uM treated for 1 hr before IL1-beta challenge for 6 hrs relative to control. It counts as functional. In short, it runs like this:
as §1

Each structure is given as a SMILES string.

With `C#C[C@@H]1CC[C@@]2(C)CCC(=O)[C@@H](C)[C@@H]2C1`, the Activity in the series on Coptotermes formosanus [1] is 0%; in the series with Coptotermes formosanus [2], 100%; in the series on Coptotermes formosanus [3], 0%; in the series on Coptotermes formosanus [4], 0%; in the series on Coptotermes formosanus [5], 0%; with Coptotermes formosanus [6] it was 93%.

`C#C[C@@H]1CC[C@@]2(C)C=CC(=O)[C@@H](C)[C@@H]2C1`: the Activity came to 43% with Coptotermes formosanus [1]; 100% in the series with Coptotermes formosanus [7]; 100% with Coptotermes formosanus [2]; 100% in the series with Coptotermes formosanus [8]; 0% with Coptotermes formosanus [3]; 80% with Coptotermes formosanus [4]. The results for the Activity in the series with Coptotermes formosanus [5] and in the series with Coptotermes formosanus [6] were 0% and 97%, respectively.

For the compound `C#C[C@@H]1CC[C@@]2(C)C=CC(=O)C(=C)[C@@H]2C1`, the Activity in the series with Coptotermes formosanus [1] came out at 17%; in the series on Coptotermes formosanus [2], 100%; in the series with Coptotermes formosanus [3] it was 3%; with Coptotermes formosanus [4] it was 33%; in the series on Coptotermes formosanus [5], 0%; in the series with Coptotermes formosanus [6], 93%.

The IC50 is the concentration at which inhibition is half-maximal. Read a low IC50 as greater potency. As for `C[C@@H]1C(=O)O[C@@H]2[C@H]1CC[C@@]1(C)CCC(=O)[C@@H](C)[C@H]21`, the IC50 with A549 [9] was more than 1000 µM.

`C=C1C(=O)O[C@H]2[C@H]3[C@H](C)C(=O)CC[C@]3(C)CC[C@@H]12` registered an IC50 with A549 [9] of 17 µM.

Consider `C#C[C@@H]1CC[C@@]2(C)C=CC(=O)[C@@H](C)[C@H]2C1` [CHAMAECYNONE], for which the Activity in the series with Coptotermes formosanus [1] is on record as 27%; with Coptotermes formosanus [7], 100%; in the series with Coptotermes formosanus [2] it was 100%; in the series with Coptotermes formosanus [8] it was 87%; in the series with Coptotermes formosanus [3] it was 0%; in the series on Coptotermes formosanus [4], 27%. Also, the Activity turned out to be 0% in the series on Coptotermes formosanus [5] and 97% in the series with Coptotermes formosanus [6].

With `C=C1C(=O)C=C[C@]2(C)CC[C@H]3C(=C)C(=O)O[C@H]3[C@@H]12` [DEHYDROBRACHYLAENOLIDE], the viability at 24 h, 32 µM in series [10] stood at 68.8%. The viability at 24 h, 1000 µM in series [11] was 11.8%. The T/C in the series on A549 [12] is given as 1.1%; with A549 [13], -3.3%; with A549 [14] it was -0.3%; with A549 [17], 75.5%; with A549 [18] it was 44.4%; with A549 [23], -1.4%. Also, the T/C in the series on A549 [24] came to 0.1%. Moreover, the results for the IC50 in the series with A549 [15] and with A549 [9] were 55 µM and 3 µM, respectively. Further, the viability at 24 h, 3.2 µM in [16] was determined as 90.8%. Further, the viability at 24 h, 100 µM in [19] came to 29.3%. The Activity entry in the series with A549 [9] is “Dose-dependent effect”. Besides, in series [20], the viability at 24 h, 1 µM worked out at 100%. Besides, the viability at 24 h, 10 µM in series [21] came to 93.8%. Also, the viability at 24 h, 320 µM in series [22] is 28.6%.

On to `C#C[C@@H]1CC[C@@]2(C)C=CC(=O)C(C)=C2C1` [DEHYDROCHAMAECYNONE], for which the Activity in the series on Coptotermes formosanus [1] is 7%; with Coptotermes formosanus [2], 100%; in the series on Coptotermes formosanus [3] it was 0%; in the series with Coptotermes formosanus [4], 13%; with Coptotermes formosanus [5], 0%; with Coptotermes formosanus [6], 90%.

`C=C1C(=O)O[C@H]2[C@H]3[C@H](C)C(=O)C=C[C@]3(C)CC[C@@H]12` [TUBERIFERINE]: the IC50 with A549 [9] is 7.4 µM.

The record behind these values is ChEMBL document CHEMBL1159377, “Synthetic approach to exo-endo cross-conjugated cyclohexadienones and its application to the syntheses of dehydrobrachylaenolide, isodehydrochamaecynone, and trans-isodehydrochamaecynone” (J Nat Prod, 2003).
